Experimental data reported in ChEMBL document CHEMBL1123517, “Synthesis and antiallergic activity of a novel series of 5-lipoxygenase inhibitors” (J Med Chem, 1986).

What was measured:
[1] = biological target: T1, Polyunsaturated fatty acid 5-lipoxygenase (Rattus norvegicus, UniProt P12527); assay: In vitro for inhibition of LTB4 (leukotriene B4) production in isolated rat polymorphonuclear leukocytes (PMNs).; assay type: functional
T1 sequence (P12527 whole entry): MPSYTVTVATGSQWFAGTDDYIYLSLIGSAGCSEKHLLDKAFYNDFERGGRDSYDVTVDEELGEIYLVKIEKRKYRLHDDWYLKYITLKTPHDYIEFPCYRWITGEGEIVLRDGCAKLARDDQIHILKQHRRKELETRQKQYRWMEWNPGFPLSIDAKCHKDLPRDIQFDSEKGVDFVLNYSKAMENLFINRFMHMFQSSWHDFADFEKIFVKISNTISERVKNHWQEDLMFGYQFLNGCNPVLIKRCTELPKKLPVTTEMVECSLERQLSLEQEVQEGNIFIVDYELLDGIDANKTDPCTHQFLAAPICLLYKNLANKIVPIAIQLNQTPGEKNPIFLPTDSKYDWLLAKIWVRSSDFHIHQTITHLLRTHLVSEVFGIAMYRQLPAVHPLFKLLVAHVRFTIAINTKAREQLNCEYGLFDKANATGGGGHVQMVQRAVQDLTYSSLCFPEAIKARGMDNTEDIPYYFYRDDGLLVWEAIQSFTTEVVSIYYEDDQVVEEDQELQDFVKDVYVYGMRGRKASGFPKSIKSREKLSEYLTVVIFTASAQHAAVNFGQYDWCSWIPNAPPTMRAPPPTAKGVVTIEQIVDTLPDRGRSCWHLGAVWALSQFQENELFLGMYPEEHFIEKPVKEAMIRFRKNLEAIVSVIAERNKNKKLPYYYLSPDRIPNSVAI
In short: (§1)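 Peritoneal PMNs from female Wistar rats (150–250 g) given 6% glycogen ip; harvested at 24 h by lavage, resuspended at 2×10^7 cells/mL in HBSS with Ca2+/Mg2+ and 10 mM L-cysteine. Drug or vehicle preincubated 10 min at 37 °C; then A23187 (10 μM) plus 0.5 μCi [14C]arachidonic acid for 10 min. Stopped at pH 3.5, ether-extracted; IC50 per metabolite by nonlinear regression.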

[2] = biological target: T1, Polyunsaturated fatty acid 5-lipoxygenase; assay: In vitro for inhibition of 5-HETE production in isolated rat polymorphonuclear leukocytes (PMNs); assay type: functional; in short: as §1
Cavia porcellus [3] = assay: In vivo inhibition of ovalbumin induced bronchoconstriction in guinea pig by 50 mg/kg 10 min prior to challenge.; assay type: functional
In short: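 Male Hartley guinea pigs (350–600 g) sensitized to OA (5 mg ip + 5 mg sc), used 3–5 weeks later under pentobarbital (50 mg/kg ip), artificially ventilated. Indomethacin 10 mg/kg iv 9 min before challenge, chlorpheniramine 1.0 mg/kg iv 1 min later. Drug 50 mg/kg id 10 min before aerosolized 1% OA; controls saline.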

Cavia porcellus [4] = species on record: Cavia porcellus; assay: Competitive inhibition of LTD4-induced contraction of isolated guinea pig tracheal spiral strips
Rattus norvegicus = species on record: Rattus norvegicus; assay: Compound was tested in vitro for inhibition of 5-HETE production in isolated rat polymorphonuclear leukocytes (PMNs) at 50 uM; assay type: functional

Compound | IC50 [1] [µM] | IC50 [2] [µM] | inhibition in vivo at 50 mg/kg (Cavia porcellus [3]) [%] | pKB (Cavia porcellus [4]) | inhibition at 50 µM (Rattus norvegicus) [%]
COC(=O)CC(=O)Nc1cccc(COc2ccc(C(C)=O)c(O)c2)c1 | 11.7 | 14.2 | 61.4 | 4.94 | –
COC(=O)CC(=O)Nc1cccc(COc2ccc(C(C)=O)c(OC)c2)c1 | – | – | 64.3 | – | –
COC(=O)CCCC(=O)Nc1cccc(COc2ccc(C(C)=O)c(O)c2)c1 | 39.3 | 32.7 | -0.1 | – | –
CCCCCC(=O)c1ccc(OCc2cccc(NC(=O)CC(=O)OC)c2)cc1OC | – | – | 0 | – | –
CCc1ccc(OCc2cccc(NC(=O)CCC(=O)OC)c2)cc1OC | 7.09 | 5.6 | 0.2 | – | –
COC(=O)C1CC(=O)N(c2cccc(COc3ccc(C(C)=O)c(F)c3)c2)C1 (configuration not stated) | 20.4 | 5.35 | – | – | –
COC(=O)CC(=O)Nc1cccc(COc2ccc(C(C)=O)cc2)c1 | – | – | 37.2 | – | < 50
CCc1ccc(OCc2cccc(NC(=O)CC(=O)OC)c2)cc1OC | – | – | 0.2 | – | –
CCCCCCc1ccc(OCc2cccc(NC(=O)CC(=O)OC)c2)cc1OC | 1.7 | 1.59 | -0.2 | – | –
COC(=O)C(=O)Nc1cccc(COc2ccc(C(C)=O)c(F)c2)c1 | – | – | 57.3 | – | –
CCCCCC(=O)c1ccc(OCc2cccc(NC(=O)CCC(=O)OC)c2)cc1OC | 3.87 | 3.71 | 0 | – | –
COC(=O)CC(=O)Nc1cccc(COc2cccc(OC)c2)c1 | – | – | – | – | < 50
CCCCCCc1ccc(OCc2cccc(NC(=O)CCC(=O)OC)c2)cc1OC | – | – | 0.2 | – | –
COC(=O)C(=O)Nc1cccc(COc2ccc(C(C)=O)c(O)c2)c1 | 39.5 | 25.1 | 0.1 | – | –
CCCCCC(=O)c1ccc(OCc2cccc(NC(=O)CCC(=O)OC)c2)cc1O | – | – | 0 | – | –
COC(=O)CCC(=O)Nc1cccc(COc2ccc(C(C)=O)c(F)c2)c1 | – | – | 20.8 | – | –
COC(=O)CCC(=O)Nc1cccc(COc2ccc(C(C)=O)c(O)c2)c1 | – | – | 37.9 | – | –
COC(=O)CCC(=O)Nc1cccc(COc2ccc(C(C)=O)c(OC)c2)c1 | – | – | 0.11 | – | –
COC(=O)CCCC(=O)Nc1cccc(COc2ccc(C(C)=O)c(F)c2)c1 | – | – | 0 | – | –
CCCc1c(OCc2cccc(NC(=O)CC(=O)OC)c2)ccc(C(C)=O)c1O | – | – | 24.8 | – | –
CCCCCC(=O)c1ccc(OCc2cccc(NC(=O)CC(=O)OC)c2)cc1O | – | – | -0.5 | – | –
COC(=O)CC(=O)Nc1cccc(COc2ccc(C(C)=O)c(F)c2)c1 | 22.5 | 25.5 | 0 | – | –
CCCc1c(OCCCCc2nnn[nH]2)ccc(C(C)=O)c1O [TOMELUKAST] | 21.6 | 41 | 78.8 | – | –
